Measured values pooled from the literature.
Target: Protein-tyrosine kinase 2-beta (PTK2B, Homo sapiens, UniProt Q14289)

C[C@H](c1ccc(F)cc1)N(Cc1cccc(C(=O)O)c1)C(=O)c1cnc2ccccc2c1 has a remaining binding of 100% (cell-free assay, competition with immobilised ligand; 1 µM).
For Cc1ccc(C(=O)NCc2ccsc2)cc1C#Cc1cn(C(C)C)c2ncnc(N)c12, the activity vs control was 57% (enzyme activity, inhibitor; 1 µM).
The inhibition of CCN(CC)CCNC(=O)c1c(C)[nH]c(/C=C2\C(=O)Nc3ccc(F)cc32)c1C is reported as 97% (enzyme activity, inhibitor; 10 µM).
With COc1cc2ncnc(Nc3ccc(Oc4ccccc4)cc3C)c2cc1OC the inhibition was 3% (enzyme activity, inhibitor; 1 µM).
With CNC(=O)c1cc(Oc2ccc(NC(=O)Nc3ccc(Cl)c(C(F)(F)F)c3)cc2)ccn1 the inhibition was 28% (enzyme activity, inhibitor; 10 µM).
O=C(Nc1ccc(Oc2ccc(F)cc2)cc1)N1CCc2ncccc2[C@H]1c1ccc(F)cc1 has a remaining binding of 89% (cell-free assay, competition with immobilised ligand; 1 µM).
For CC(C)(O)[C@H]1CC[C@H](Nc2ccc3ncc(-c4cccc(C(F)(F)F)c4)n3n2)CC1, the remaining activity was 94.4% (enzyme activity, inhibitor; 1 µM).
For Cc1[nH]c(/C=C2\C(=O)Nc3ccc(F)cc32)c(C)c1C(=O)N[C@H]1CCN(C(=O)N(C)C)C1, the remaining activity was 109% (enzyme activity, inhibitor; 0.1 µM).
COc1cc2c(N3CCN(C(=O)Nc4ccc(OC(C)C)cc4)CC3)ncnc2cc1OCCCN1CCCCC1 gave a remaining signal of 99.3% (cell-free assay; 0.5 µM).
CC(C)(C)c1nc2c(s1)c1nc(N)ncc1c1ccc(NS(=O)(=O)c3c(F)cccc3F)c(F)c12 has a remaining activity of 91% (enzyme activity, inhibitor, radiometric; 1 µM).
The remaining signal of COc1cc2c(Nc3ccc(Br)cc3F)ncnc2cc1OCC1CCN(C)CC1 is reported as 99.5% (cell-free assay; 0.5 µM).
With Cc1nc(Cc2cccc(C(F)(F)F)c2)sc1-c1ccc(C(N)=O)nc1 the remaining binding was 100% (cell-free assay, competition with immobilised ligand; 1 µM).
O=C1Nc2ccc(Cl)cc2C1=Cc1cc(Cl)c(O)c(Cl)c1 gave a remaining signal of 96.7% (cell-free assay; 0.5 µM).
CNC(=O)c1ccc(Nc2ncc(C(F)(F)F)c(NCc3nccnc3N(C)S(C)(=O)=O)n2)cc1 has a remaining binding of 8.3% (binding, competition with immobilised ligand; 1 µM).
The remaining activity of O=C(Nc1cnn(-c2csc(C(=O)NC3COC3)c2)c1)Nc1c(F)cccc1Cl is reported as 91% (enzyme activity, inhibitor; 5 µM).
Cc1ccc(C(=O)Nc2ccc(CN3CCN(C)CC3)c(C(F)(F)F)c2)cc1C#Cc1cnc2cccnn12 has a remaining activity of 45% (enzyme activity, inhibitor; 23.5 nM).
O=C(N1CCS(=O)(=O)CC1)N1C[C@H](c2ccc(OC(F)(F)F)cc2)C[C@H](c2nc(C3CC3)no2)C1 has a remaining binding of 99% (cell-free assay, competition with immobilised ligand; 1 µM).
CC/C(=N\NC(=O)NCc1cccc(O)c1)c1ccc(O)c(C)c1O gave an inhibition of -0.1% (enzyme activity, inhibitor; 0.1 µM).
With Cc1ccc(Nc2nccc(N(C)c3ccc4c(C)n(C)nc4c3)n2)cc1S(N)(=O)=O the inhibition was 81% (enzyme activity, inhibitor; 10 µM).
With CCCS(=O)(=O)Nc1ccc(F)c(C(=O)c2c[nH]c3ncc(-c4ccc(Cl)cc4)cc23)c1F the inhibition was < 10% (enzyme activity, inhibitor; 1 µM).
With CNC(=O)c1cc2c(Oc3ccc(NC(=O)C4(C(=O)Nc5ccc(F)cc5)CC4)cc3)ccnc2cc1OC the inhibition was 79% (enzyme activity, inhibitor, radiometric; 1 µM).
c1nc2c(Nc3ccc4c(c3)OCCO4)nc(Nc3ccc4c(c3)OCCO4)nc2[nH]1 has an activity vs control of 2.3% (enzyme activity, inhibitor; 10 µM).
CCCCN(CCCC)C(=O)CN1C[C@H](c2cc(OC)c3c(c2)OCO3)[C@@H](C(=O)O)[C@@H]1CC(C)(C)CCC gave a remaining binding of 100% (cell-free assay, competition with immobilised ligand; 1 µM).
CCN(CC)CCNC(=O)c1c(C)[nH]c(/C=C2\C(=O)Nc3ccc(F)cc32)c1C has a remaining activity of 30% (enzyme activity, inhibitor; 1 µM).
With Cc1noc([C@H]2C[C@@H](c3ccc(C(F)(F)F)cc3)CN(C(=O)N3CCS(=O)(=O)C3)C2)n1 the remaining binding was 100% (cell-free assay, competition with immobilised ligand; 1 µM).
Nc1nc(Nc2ccc(S(N)(=O)=O)cc2)nn1C(=O)c1c(F)cccc1F has a remaining signal of 79.7% (cell-free assay; 0.5 µM).
The remaining binding of CN(c1ccnc(CNc2nc(Nc3ccc4c(c3)CC(=O)N4)ncc2C(F)(F)F)n1)S(C)(=O)=O is reported as 59% (cell-free assay, competition with immobilised ligand; 1 µM).
Nc1ncnc2occ(-c3ccc(NC(=O)Nc4cc(C(F)(F)F)ccc4F)cc3)c12 gave a remaining signal of 2.8% (cell-free assay, inhibitor; 20 µM).
